Test results from ChEMBL document CHEMBL2176922, “Benzofuroxane derivatives as multi-effective agents for the treatment of cardiovascular diabetic complications. Synthesis, functional evaluation, and molecular modeling studies” (J Med Chem, 2012).
Active and inactive are the calls of the source. No cut-off for these calls is given here.

Tests used:
[1] = system: Brain; assay: Antioxidant activity in Sprague-Dawley albino rat brain homogenate assessed as inhibition of hydroxyl radical dependent lipoperoxidation measuring malondialdehyde production at 100 uM after 30 mins by TBARS assay; assay type: functional, tissue-based
Outline: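 Rat brain homogenized 10% (w/v) in phosphate buffer pH 7.4; 100 μL homogenate with 20 μM FeCl3 and 100 μM ascorbic acid (final), test compound at 100 μM final, 1 mL, 30 min at 37 °C. TBA/HCl added, boiled 10 min, n-butanol extraction, A532; TBARS as nmol MDA per 10 mg wet tissue vs tetramethoxypropane standard curve. At least two determinations in triplicate.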

[2] = target: Aldo-keto reductase family 1 member B1 (Rattus norvegicus, UniProt P07943); assay: Inhibition of Sprague-Dawley albino rat lens ALR2 by spectrophotometry; assay type: tissue-based, Lens of camera-type eye
[3] = system: Liver; assay: Induction of NO generation in Sprague-Dawley albino rat liver homogenate at 10^-4 M after 1 hr by Griess reaction; assay type: functional, tissue-based
Outline: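 Rat liver rinsed in ice-cold sucrose buffer (100 mM K2HPO4, 1 mM EDTA, 1.15% KCl, 0.25 M sucrose, 0.1% EtOH, pH 7.4), homogenized 1/6 w/v, gauze-filtered, spun 600g 10 min at 0 °C to remove nuclei. Incubated with compound 1 h at 37 °C; nitrite measured by Griess reaction at 543 nm, given as % NO2− (mol/mol) relative to compound added. At least two determinations in triplicate.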

[4] = species on record: Rattus norvegicus; assay: Inhibition of Aldehyde reductase in Sprague-Dawley albino rat at 100 uM
Outline: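 Rat kidney ALR1 at 37 °C with 20 mM sodium D-glucuronate and 0.12 mM NADPH (stock levels), dialyzed enzyme, 0.1 M sodium phosphate pH 7.2; rate calibrated to 0.015 absorbance unit/min. NADPH oxidation followed at 340 nm; blank without substrate. Percent inhibition at 100 μM.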

[5] = target: Aldo-keto reductase family 1 member B1 (Rattus norvegicus) (UniProt P07943); assay: Ratio of KM07100 IC50 to compound IC50 for Sprague-Dawley albino rat lens ALR2; assay type: tissue-based; conditions: Lens of camera-type eye

In the case of `[O-][n+]1onc2cc(OCc3ccc(F)cc3)ccc21`, the inhibition [1] is reported as “Active”, the IC50 [2] is reported as 820 nM and the Activity [3] is reported as “inactive”. The inhibition [4] was “inactive”.

`Cc1ccc(COc2ccc3c(c2)no[n+]3[O-])cc1` was tested, and the inhibition [1] was “Active”, the IC50 [2] was 830 nM and the Activity [3] was 2%. For the same molecule, the inhibition [4] was 24%.

With `Cc1c(C)c2c(c(C)c1O)CC[C@@](C)(CCC[C@H](C)CCC[C@H](C)CCCC(C)C)O2` the inhibition [1] was “Active”.

`[O-][n+]1onc2cc(OCCc3ccccc3)ccc21` was tested, and the inhibition [1] was “Active”, the IC50 [2] was 5900 nM and the Activity [3] was 2%. The inhibition [4] was 11%.

For `COc1ccc(COc2ccc3c(c2)no[n+]3[O-])cc1`, the inhibition [1] was “Active”, the IC50 [2] was 4520 nM and the Activity [3] was 2%. For the same molecule, the inhibition [4] was “inactive”.

For `[O-][n+]1onc2cc(OCc3ccc(Br)cc3F)ccc21`, the inhibition [1] was “Active”, the IC50 [2] was 1410 nM and the Activity [3] was “inactive”. For the same molecule, the inhibition [4] was “inactive”.

`[O-][n+]1onc2cc(OCc3ccc(Br)cc3)ccc21` was tested, and the inhibition [1] was “Active”, the IC50 [2] was 7360 nM and the Activity [3] was 2%. The inhibition [4] was 19%.

In the case of `O=S(=O)(Oc1ccc2nonc2c1)c1ccc(Cl)s1`, the inhibition [4] is reported as 20%.

With `[O-][n+]1onc2cc(OCc3ccc(Cl)cc3)ccc21` the inhibition [1] was “Active”, the IC50 [2] was 920 nM and the Activity [3] was 2%. It also gave an inhibition [4] of 19%.

`[O-][n+]1onc2cc(OCc3ccc(C(F)(F)F)cc3)ccc21` was tested, and the inhibition [1] was “Active”, the IC50 [2] was 1940 nM and the Activity [3] was 2%. For the same molecule, the inhibition [4] was 14%.

With `[O-][n+]1onc2cc(OCc3ccccc3)ccc21` the inhibition [1] was 50%, the IC50 [2] was 990 nM and the Activity [3] was 2%. It also gave a Ratio IC50 [5] of 36 and an inhibition [4] of 26%.

`O=[N+]([O-])c1cccc(COc2ccc3c(c2)no[n+]3[O-])c1` was tested, and the inhibition [1] was “Active”, the IC50 [2] was 460 nM and the Activity [3] was 2%. The inhibition [4] was 5%.

In the case of `[O-][n+]1onc2cc(OCc3ccc4ccccc4c3)ccc21`, the inhibition [1] is reported as “Active”, the IC50 [2] is reported as 1430 nM and the Activity [3] is reported as 2%. For the same molecule, the inhibition [4] was 35%.

In the case of `[O-][n+]1onc2cc(OCc3nc4ccccc4s3)ccc21`, the inhibition [1] is reported as “Active”, the IC50 [2] is reported as 420 nM and the Activity [3] is reported as “inactive”. For the same molecule, the inhibition [4] was 38%.
